Laboratory results taken from ChEMBL document CHEMBL1142888, “Synthesis, antimicrobial, and anti-inflammatory activities of novel 2-(1-adamantyl)-5-substituted-1,3,4-oxadiazoles and 2-(1-adamantylamino)-5-substituted-1,3,4-thiadiazoles” (2007).
≈ marks a conversion by molar mass, not a printed value.

Assays:
[1] = tested on: Candida albicans; experiment: Antimicrobial activity against Candida albicans IFO 0583 after 48 hrs; assay type: functional; conditions: IFO 0583, 48 h
[2] = tested on: Candida albicans; experiment: Antimicrobial activity against Candida albicans IFO 0583 at 100 ug/disc after 48 hrs; assay type: functional; conditions: IFO 0583, 48 h, read-out: IZ
[3] = tested on: Rattus norvegicus; experiment: Antiinflammatory effect on carrageenan-induced paw oedema Sprague-Dawley rat assessed as reduction of paw oedema at 10 mg/kg, ip; assay type: functional; parameters: scale not given: the % may be the effect or the level left; conditions: route intraperitoneal
Method in brief: (§1)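 Rats in groups of five, acclimatised two days, given compound (20, 40, 60 mg/kg) or indomethacin (10 mg/kg) i.p. as suspension in 1 ml 0.5% aqueous carboxymethyl cellulose 1 h before 0.1 ml 1% carrageenin in saline into right hind plantar tissue; left paw got saline. Paw volume by water plethysmometer at 4 h; % protection vs vehicle control; mean ± S.E.M., Student's t test.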

[4] = tested on: Staphylococcus aureus; experiment: Antimicrobial activity against Staphylococcus aureus IFO 3060 after 24 hrs; assay type: functional; conditions: IFO 3060, 24 h
[5] = tested on: Escherichia coli; experiment: Antimicrobial activity against Escherichia coli IFO 3301 after 24 hrs; assay type: functional; conditions: IFO 3301, 24 h
[6] = tested on: Rattus norvegicus; experiment: Antiinflammatory effect on carrageenan-induced paw oedema Sprague-Dawley rat assessed as reduction of paw oedema at 20 mg/kg, ip; assay type: functional; parameters: scale not given: the % may be the effect or the level left; conditions: route intraperitoneal; method in brief: as §1
[7] = tested on: Candida albicans; experiment: Antimicrobial activity against Candida albicans IFO 0583 at 200 ug/disc after 48 hrs; assay type: functional; conditions: IFO 0583, 48 h, read-out: IZ
[8] = tested on: Bacillus subtilis; experiment: Antimicrobial activity against Bacillus subtilis IFO 3007 after 24 hrs; assay type: functional; conditions: IFO 3007, 24 h
[9] = tested on: Staphylococcus aureus; experiment: Antimicrobial activity against Staphylococcus aureus IFO 3060 at 200 ug/disc after 24 hrs; assay type: functional; conditions: IFO 3060, 24 h, read-out: IZ
[10] = tested on: Escherichia coli; experiment: Antimicrobial activity against Escherichia coli IFO 3301 at 200 ug/disc after 24 hrs; assay type: functional; conditions: IFO 3301, 24 h, read-out: IZ
[11] = tested on: Pseudomonas aeruginosa; experiment: Antimicrobial activity against Pseudomonas aeruginosa IFO 3448 at 200 ug/disc; assay type: functional; conditions: read-out: IZ
[12] = tested on: Bacillus subtilis; experiment: Antimicrobial activity against Bacillus subtilis IFO 3007 at 200 ug/disc after 24 hrs; assay type: functional; conditions: IFO 3007, 24 h, read-out: IZ
[13] = tested on: Rattus norvegicus; experiment: Antiinflammatory effect on carrageenan-induced paw oedema Sprague-Dawley rat assessed as reduction of paw oedema at 40 mg/kg, ip; assay type: functional; parameters: scale not given: the % may be the effect or the level left; conditions: route intraperitoneal; method in brief: as §1
[14] = tested on: Rattus norvegicus; experiment: Antiinflammatory effect on carrageenan-induced paw oedema Sprague-Dawley rat assessed as reduction of paw oedema at 60 mg/kg, ip; assay type: functional; parameters: scale not given: the % may be the effect or the level left; conditions: route intraperitoneal; method in brief: as §1
[15] = tested on: Pseudomonas aeruginosa; experiment: Antimicrobial activity against Pseudomonas aeruginosa IFO 3448 at 100 ug/disc; assay type: functional; conditions: read-out: IZ
[16] = tested on: Escherichia coli; experiment: Antimicrobial activity against Escherichia coli IFO 3301 at 100 ug/disc after 24 hrs; assay type: functional; conditions: IFO 3301, 24 h, read-out: IZ
[17] = tested on: Pseudomonas aeruginosa; experiment: microbe, parasite or virus in culture; conditions: IFO 3448
[18] = tested on: Bacillus subtilis; experiment: Antimicrobial activity against Bacillus subtilis IFO 3007 at 100 ug/disc after 24 hrs; assay type: functional; conditions: IFO 3007, 24 h, read-out: IZ
[19] = tested on: Staphylococcus aureus; experiment: Antimicrobial activity against Staphylococcus aureus IFO 3060 at 100 ug/disc after 24 hrs; assay type: functional; conditions: IFO 3060, 24 h, read-out: IZ

Structure (SMILES)	MIC [4] [mg/L]	MIC [5] [mg/L]	Activity [6] [%]	zone of inhibition at 200 µg/disc [7] [mm]	MIC [8] [mg/L]	zone of inhibition at 200 µg/disc [9] [mm]	zone of inhibition at 200 µg/disc [10] [mm]	zone of inhibition at 200 µg/disc [11] [mm]	zone of inhibition at 200 µg/disc [12] [mm]	Activity [13] [%]	further results
Clc1ccccc1C(c1ccccc1)(c1ccccc1)n1ccnc1 [CLOTRIMAZOLE]	–	–	–	–	–	–	–	–	–	–	MIC [1]: 2 mg/L (≈ 5.8 µM); zone of inhibition at 100 µg/disc [2]: 21 mm
COc1ccc2c(c1)c(CC(=O)O)c(C)n2C(=O)c1ccc(Cl)cc1 [INDOMETHACIN]	–	–	–	–	–	–	–	–	–	–	Activity [3]: 60.4%
O=C(NNC(=S)NC12CC3CC(CC(C3)C1)C2)c1ccc([N+](=O)[O-])cc1	1 (≈ 2.67 µM)	2 (≈ 5.34 µM)	0.76	< 10	0.5 (≈ 1.34 µM)	20	19	15	24	–	–
O=[N+]([O-])c1ccc(-c2nnc(NC34CC5CC(CC(C5)C3)C4)s2)cc1	2 (≈ 5.61 µM)	1 (≈ 2.81 µM)	9.11	< 10	2 (≈ 5.61 µM)	16	17	12	18	10.1	Activity [14]: 10.74%
O=C(NNC(=S)NC12CC3CC(CC(C3)C1)C2)c1ccccc1	–	4 (≈ 12.1 µM)	2.32	< 10	1 (≈ 3.04 µM)	< 10	16	< 10	22	1.8	–
CC1(C)S[C@@H]2[C@H](NC(=O)[C@H](N)c3ccccc3)C(=O)N2[C@H]1C(=O)O [AMPICILLIN]	1 (≈ 2.86 µM)	–	–	–	0.5 (≈ 1.43 µM)	–	–	–	–	–	zone of inhibition at 100 µg/disc [15]: 15 mm; zone of inhibition at 100 µg/disc [16]: 16 mm; MIC [17]: 2 mg/L (≈ 5.72 µM); zone of inhibition at 100 µg/disc [18]: 18 mm; zone of inhibition at 100 µg/disc [19]: 19 mm
